Results taken from ChEMBL document CHEMBL1125112, “Antitumor imidazotetrazines. 20. Preparation of the 8-acid derivative of mitozolomide and its utility in the preparation of active antitumor agents” (1990).

Key:
L1210 [1] = assay: In vivo antitumor activity against the L1210 leukemia cell line in mouse species B6D2F1 after intraperitoneal administration (inoculum cells-10E5,ip) at the dose of 200 mg/kg; type: functional
L1210 [2] = assay: In vivo antitumor activity against the L1210 leukemia cell line in mouse species B6D2F1 after intraperitoneal administration (inoculum cells-10E5,ip) at the dose of 50 mg/kg; type: functional
L1210 [3] = assay: In vivo antitumor activity against the L1210 leukemia cell line in mouse species B6D2F1 after intraperitoneal administration (inoculum cells-10E5,ip) at the dose of 100 mg/kg; type: functional
L1210 [4] = assay: In vivo antitumor activity against the L1210 leukemia cell line in mouse species B6D2F1 after intraperitoneal administration (inoculum cells-10E5,ip) at the dose of 100 mg/kg on 7th day; type: functional
L1210 [5] = assay: In vivo antitumor activity against the L1210 leukemia cell line in mouse species B6D2F1 after intraperitoneal administration (inoculum cells-10E5,ip) at the dose of 200 mg/kg on 7th day; type: functional
L1210 [6] = assay: In vivo antitumor activity against the L1210 leukemia cell line in mouse species B6D2F1 after intraperitoneal administration (inoculum cells-10E5,ip) at the dose of 50 mg/kg on 7th day; type: functional
TLX-5 [7] = assay: In vivo antitumor activity against the TLX5 lymphoma cell line in mouse species CBA/CA after intraperitoneal administration (inoculum cells-2x10E5,sc) at the dose of 10 mg/kg; type: functional
TLX-5 [8] = assay: In vivo antitumor activity against the TLX5 lymphoma cell line in mouse species CBA/CA after intraperitoneal administration (inoculum cells-2x10E5,sc) at the dose of 160 mg/kg; type: functional
In short: (§1)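 CBA/CA mice were inoculated with 2 × 10^5 TLX5 lymphoma cells. Drug given intraperitoneally in 10% Me2SO in arachis oil, 5 mice per dose, and the experiment lasted 60 days. Survivors at 60 days were recorded. T/C % = mean death day of treated animals / mean death day of control animals.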

TLX-5 [9] = assay: In vivo antitumor activity against the TLX5 lymphoma cell line in mouse species CBA/CA after intraperitoneal administration (inoculum cells-2x10E5,sc) at the dose of 20 mg/kg; type: functional; in short: as §1
TLX-5 [10] = assay: (§2) In vivo antitumor activity against the TLX5 lymphoma cell line in mouse species CBA/CA after intraperitoneal administration (inoculum cells-2x10E5,sc) at the dose of 40 mg/kg; type: functional; in short: as §1
TLX-5 [11] = assay: In vivo antitumor activity against the TLX5 lymphoma cell line in mouse species CBA/CA after intraperitoneal administration (inoculum cells-2x10E5,sc) at the dose of 80 mg/kg; type: functional; in short: as §1
TLX-5 [12] = assay: In vivo antitumor activity against the TLX5 lymphoma cell line in mouse species CBA/CA after intraperitoneal administration (inoculum cells-2x10E5,sc) at the dose of 10 mg/kg on 5th day; type: functional
TLX-5 [13] = assay: In vivo antitumor activity against the TLX5 lymphoma cell line in mouse species CBA/CA after intraperitoneal administration (inoculum cells-2x10E5,sc) at the dose of 160 mg/kg on 5th day; type: functional
TLX-5 [14] = assay: In vivo antitumor activity against the TLX5 lymphoma cell line in mouse species CBA/CA after intraperitoneal administration (inoculum cells-2x10E5,sc) at the dose of 20 mg/kg on 5th day; type: functional
TLX-5 [15] = assay: (§3) In vivo antitumor activity against the TLX5 lymphoma cell line in mouse species CBA/CA after intraperitoneal administration (inoculum cells-2x10E5,sc) at the dose of 40 mg/kg on 5th day; type: functional
TLX-5 [16] = assay: In vivo antitumor activity against the TLX5 lymphoma cell line in mouse species CBA/CA after intraperitoneal administration (inoculum cells-2x10E5,sc) at the dose of 80 mg/kg on 5th day; type: functional
TLX-5 [17] = assay: In vivo antitumor activity against the TLX5 lymphoma cell line in mouse species CBA/CA after intraperitoneal administration (inoculum cells-2x10E5,ip) at the dose of 80 mg/kg; type: functional; in short: as §1
TLX-5 [18] = assay: In vivo antitumor activity against the TLX5 lymphoma cell line in mouse species CBA/CA after intraperitoneal administration (inoculum cells-2x10E5,ip) at the dose of 160 mg/kg on 5th day; type: functional
TLX-5 [19] = assay: In vivo antitumor activity against the TLX5 lymphoma cell line in mouse species CBA/CA after intraperitoneal administration (inoculum cells-2x10E5,ip) at the dose of 320 mg/kg on 5th day; type: functional
TLX-5 [20] = assay: In vivo antitumor activity against the TLX5 lymphoma cell line in mouse species CBA/CA after intraperitoneal administration (inoculum cells-2x10E5,ip) at the dose of 80 mg/kg on 5th day; type: functional
TLX-5 [21] = assay: In vivo antitumor activity against the TLX5 lymphoma cell line in mouse species CBA/CA after intraperitoneal administration (inoculum cells-2x10E5,sc) at the dose of 160 mg/kg
L1210 [22] = assay: In vivo antitumor activity against the L1210 leukemia cell line in mouse species B6D2F1 after peroral administration (inoculum cells-10E5,iv) at the dose of 200 mg/kg; type: functional; settings: route oral
L1210 [23] = assay: In vivo antitumor activity against the L1210 leukemia cell line in mouse species B6D2F1 after peroral administration (inoculum cells-10E5,iv) at the dose of 100 mg/kg; type: functional; settings: route oral
L1210 [24] = assay: In vivo antitumor activity against the L1210 leukemia cell line in mouse species B6D2F1 after peroral administration (inoculum cells-10E5,iv) at the dose of 50 mg/kg; type: functional; settings: route oral
L1210 [25] = assay: In vivo antitumor activity against the L1210 leukemia cell line in mouse species B6D2F1 after peroral administration (inoculum cells-10E5,iv) at the dose of 100 mg/kg on 7th day; type: functional; settings: route oral
In short: (§4)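 B6D2F1 mice were inoculated with 10^5 L1210 leukemia cells, ip or iv as the line states. Compound was given orally as a suspension in 1% (carboxymethyl)cellulose in water, dosed on day 1 or 3, over 28–39 days. T/C% = mean death day of treated/mean death day of controls. Survivors to the end were counted in groups of 7–8.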

L1210 [26] = assay: In vivo antitumor activity against the L1210 leukemia cell line in mouse species B6D2F1 after peroral administration (inoculum cells-10E5,iv) at the dose of 200 mg/kg on 7th day; type: functional; settings: route oral; in short: as §4
L1210 [27] = assay: In vivo antitumor activity against the L1210 leukemia cell line in mouse species B6D2F1 after peroral administration (inoculum cells-10E5,iv) at the dose of 50 mg/kg on 7th day; type: functional; settings: route oral; in short: as §4
TLX-5 [28] = assay: as §3; type: functional; in short: as §1; remark: listed apart in the source
TLX-5 [29] = assay: In vivo antitumor activity against the TLX5 lymphoma cell line in mouse species CBA/CA after intraperitoneal administration (inoculum cells-2x10E5,sc) at the dose of 320 mg/kg on 5th day; type: functional
TLX-5 [30] = assay: as §2; type: functional; remark: listed apart in the source
In short: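 CBA/CA mice were implanted sc with 2 × 10^5 TLX5 lymphoma cells. Compound was given ip on day 3 in 10% Me2SO in arachis oil, over 60 days, in groups of 5. T/C% = mean death day of treated/mean death day of controls. Survivors to day 60 were counted.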

Question: For `CCOC(=O)c1ncn2c(=O)n(CCCl)nnc12`, which T/C (L1210 [1]) is on record?
Answer: 137%

Question: And the T/C (L1210 [2])?
Answer: 113%

Question: And the T/C (L1210 [3])?
Answer: 120%

Question: And the Survivors (L1210 [4])?
Answer: 0

Question: And the Survivors (L1210 [5])?
Answer: 0

Question: And the Survivors (L1210 [6])?
Answer: 0

Question: And the T/C (TLX-5 [7])?
Answer: 89%

Question: What about the T/C (TLX-5 [8]) of the same compound?
Answer: 113%

Question: What about the T/C (TLX-5 [9]) of the same compound?
Answer: 98%

Question: And the T/C (TLX-5 [10])?
Answer: 104%

Question: What about the T/C (TLX-5 [11]) of the same compound?
Answer: 91%

Question: And the Survivors (TLX-5 [12])?
Answer: 0

Question: And the Survivors (TLX-5 [13])?
Answer: 0

Question: And the Survivors (TLX-5 [14])?
Answer: 0

Question: What about the Survivors (TLX-5 [15]) of the same compound?
Answer: 0

Question: And the Survivors (TLX-5 [16])?
Answer: 0

Question: `O=C(NNc1ccccc1)c1ncn2c(=O)n(CCCl)nnc12` was tested. Which T/C (TLX-5 [17]) did it give?
Answer: 107%

Question: And the Survivors (TLX-5 [18])?
Answer: 0

Question: What about the Survivors (TLX-5 [19]) of the same compound?
Answer: 0

Question: And the Survivors (TLX-5 [20])?
Answer: 0

Question: What about the T/C (TLX-5 [21]) of the same compound?
Answer: 169%

Question: What does the source list for `CONC(=O)c1ncn2c(=O)n(CCCl)nnc12`?
Answer: T/C (L1210 [22]): 205%; T/C (L1210 [23]): 179%; T/C (L1210 [24]): 117%; Survivors (L1210 [25]): 0; Survivors (L1210 [26]): 0; Survivors (L1210 [27]): 0; T/C (TLX-5 [8]): >325%; T/C (TLX-5 [9]): 103%; T/C (TLX-5 [28]): 116%; T/C (TLX-5 [11]): 185%; Survivors (TLX-5 [13]): 3; Survivors (TLX-5 [14]): 0; Survivors (TLX-5 [29]): 0; Survivors (TLX-5 [30]): 0; Survivors (TLX-5 [16]): 0
